For data set [1], the system named is Homo sapiens. Briefly: Toxicity in healthy human assessed as neutrophil count in bronchoalveolar fluid at […], po administered as single dose after 2 hrs. The data set is classed as organism-based, Lung. Details: route oral. The note with it: in vivo. Summed up: (§1)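 Healthy Japanese male never-smokers, aged 20 to 45 years with normal BMI, got one open-label oral 400 mg suspension dose. Four subjects per time group had one fiber-optic bronchoscopic BAL at the assigned post-dose time. The first aliquot was discarded and the last three were pooled. BAL fluid was held on ice and spun at 400 × g for 5 min at 4°C. Pellet cells were counted by hemocytometer, with a differential count on a stained cytocentrifuge preparation.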

The test system of data set [2] is Homo sapiens. Briefly: Toxicity in healthy human assessed as neutrophil count in bronchoalveolar fluid at […], po administered as single dose after 12 hrs. It is filed as organism-based, Lung. Details: route oral. The note with it: in vivo. The procedure, abridged: as §1
Data set [3] deals with Homo sapiens. Briefly: Toxicity in healthy human assessed as lymphocytes count in bronchoalveolar fluid at […], po administered as single dose after 6 hrs. The data set is classed as organism-based, Lung. Details: route oral. The following applies: in vivo. The procedure, abridged: as §1
Data set [4] has as its system Homo sapiens. Briefly: Toxicity in healthy human assessed as other cellular fractions in bronchoalveolar fluid at […], po administered as single dose after 12 hrs. The data set is classed as organism-based, Lung. The following applies: in vivo. Details: route oral. Summed up:
as §1

Data set [5] in a line: Plasma concentration in healthy human at […], po after 8 hrs. Details: route oral. The data set is classed as ADME, organism-based. Summed up: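 Healthy nonsmoking Japanese men, 20-45 y, given one oral 400 mg suspension dose. Blood drawn at 0-72 h, spun at 1,600 × g for 10 min at 4°C, plasma kept at −20°C. Drug measured by validated LC/MS/MS, linear 0.005-5 μg/ml. Values are mean ± SD, n = 28. Cmax, Tmax and t1/2,z are model-independent; AUC0-24 by trapezoidal method.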

Data set [6] in a line: Drug level in alveolar macrophages of healthy human at […], po administered as single dose after 8 hrs. It is filed as ADME, organism-based, Macrophage. Details: route oral. The note with it: read-out: Drug uptake. Summed up:
(§2)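 One oral 400 mg suspension dose; four volunteers lavaged at each time (2-24 h). Cell pellet from the pooled 2nd-4th aspirates was counted (hemocytometer, stained cytospin differential). Drug in cell suspension measured by HPLC, divided by AM volume assuming 2.42 μl/10^6 cells. Cmax and Tmax are model-independent, based on mean concentrations at each time.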

Data set [7] is described as follows: Drug level in alveolar macrophages of healthy human at […], po administered as single dose after 12 hrs. The data set is classed as ADME, organism-based, Macrophage. Details: route oral. The following applies: read-out: Drug uptake. Summed up: as §2
Data set [8] in a line: Ratio of drug level in epithelial lining fluid to plasma in healthy human at […] administered as single dose after 2 hrs. It is filed as ADME, organism-based. Details: route oral. The following applies: po. The procedure, abridged: (§3)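 For each subject, ELF or AM drug level after the single oral 400 mg dose is divided by the plasma level sampled at the BAL time (2-24 h). Ratios are summarized per four-subject group.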

Data set [9] is described as follows: Ratio of drug level in epithelial lining fluid to plasma in healthy human at […], po administered as single dose after 4 hrs. The data set is classed as ADME, organism-based. Also on record: route oral. Summed up: as §3
A further data set relates to Haemophilus influenzae. Briefly: Antimicrobial activity against Haemophilus influenzae. It is filed as functional.
A short description of data set [10]: Ratio of AUC (0 to 24 hrs) in plasma of healthy human to MIC90 for erythromycin-susceptible Staphylococcus aureus. It is filed as functional.
A short description of data set [11]: Ratio of AUC (0 to 24 hrs) in […] healthy epithelial lining fluid to MIC90 for Moraxella catarrhalis. It is filed as functional.
Data set [12] can be described thus: Cmax in plasma of healthy human at 400 mg, po administered as single dose.
Data set [13] is described as follows: Tmax in plasma of healthy human at 400 mg, po administered as single dose.
The nature of data set [14]: Ratio of drug level in alveolar macrophages to plasma in healthy human at 400 mg, po administered as single dose after 6 hrs.
The nature of data set [15]: Ratio of drug level in alveolar macrophages to plasma in healthy human at 400 mg, po administered as single dose after 24 hrs.
Data set [16] in a line: AUC (0 to 24 hrs) in epithelial lining fluid of healthy human at 400 mg, po administered as single dose by linear trapezoidal method.
The subject of data set [17] is Homo sapiens. Briefly: Toxicity in healthy human assessed as eosinophil count in bronchoalveolar fluid at 400 mg, po administered as single dose after 24 hrs. The following applies: in vivo.
Data set [18] in a line: Ratio of alveolar macrophages AUC (0 to 24 hrs) to plasma AUC (0 to 24 hrs) in healthy human at 400 mg, po administered as single dose.
Data set [19] deals with Homo sapiens. Briefly: Toxicity in healthy human assessed as alveolar macrophage count in bronchoalveolar fluid at 400 mg, po administered as single dose after 10 hrs. The note with it: in vivo.

Structures are written as SMILES. ≈ marks a conversion by molar mass, not a printed value.

Turning to `CC[C@H]1OC(=O)[C@H](C)C(=O)[C@H](C)[C@@H](O[C@@H]2O[C@H](C)C[C@H](N(C)C)[C@H]2O)[C@@]2(C)C[C@@H](C)/C(=N\C(C)=O)[C@H](C)[C@@H](OC/C(=N\OCc3ccc(-n4cccn4)nc3)CO2)[C@]1(C)O` [MODITHROMYCIN], the Activity came to 0% in the data set on Homo sapiens [1]; 0% in the data set with Homo sapiens [2]; 13% in the data set with Homo sapiens [3]; 0% with Homo sapiens [4]; 0% in the data set with Homo sapiens [17]; 85.8% with Homo sapiens [19]. Moreover, the concentration at 8 h in [5] came to 0.441 µg/mL; in data set [6] it was 125 µg/mL. The concentration at 12 h in [7] is 176 µg/mL. The Kp at 2 h in [8] amounted to 26.3. The Kp at 4 h in data set [9] was 24.8. Besides, in the data set with Haemophilus influenzae, the MIC90 came to 8 µg/mL (≈ 9.51 µM). Also, the RatioAUC/MIC came out at 41.8 in data set [10] and 424.8 in [11]. The same compound yielded a Cmax in data set [12] of 0.687 µg/mL. Further, in [13], the Tmax is 2.27 h. Further, the partition ratio (Kp) at 6 h in data set [14] amounted to 183. Also, the Kp at 24 h in data set [15] stood at 232. Also, the AUC(0-t) at 24 h in data set [16] is 212 µg·h/mL. Moreover, the Kp in data set [18] was 245.

As a reminder, the Kp is tissue or fluid exposure divided by exposure in the circulation. The Cmax is the highest concentration seen after dosing. What is called Tmax is the time at which the peak concentration occurs. As usually defined, the AUC(0-t) is the area under the concentration-time curve up to a stated or last time point. High values mean more exposure, low ones less exposure.

(Values after ChEMBL document CHEMBL1240362, “Intrapulmonary pharmacokinetics of S-013420, a novel bicyclolide antibacterial, in healthy Japanese subjects” (Antimicrob Agents Chemother, 2010).)
